# Bioassay records: PubChem, several laboratories
# Most compounds without a hit are left out; they make up all but 2% or so of the library.
# CCR6 antagonist: blocks CCL20-driven beta-arrestin recruitment at human CCR6 | CHO-K1 CCR6 PathHunter beta-arrestin, luminescence, CCL20-stimulated | 340,000 tested, 0.49% active | P51684 | inhibition, % at 20 µM;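 active = compounds whose inhibition of the agonist-driven luminescence signal at 20 µM reaches about 50%, limit read from the data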;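 note: cells stimulated with CCL20 at 14 nM final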
# APJ antagonist: blocks the human apelin receptor APJ; P35414; CHO-K1 APJ beta-arrestin complementation, luminescence; inhibition, % at 20 µM; 330,000 tested, 0.32% active;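 active = inhibition above about 40% at 20 µM, limit read from the data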;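 note: cells challenged with 10 nM apelin-13 agonist together with compound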
# Target sequence (P35414 whole entry, looked up): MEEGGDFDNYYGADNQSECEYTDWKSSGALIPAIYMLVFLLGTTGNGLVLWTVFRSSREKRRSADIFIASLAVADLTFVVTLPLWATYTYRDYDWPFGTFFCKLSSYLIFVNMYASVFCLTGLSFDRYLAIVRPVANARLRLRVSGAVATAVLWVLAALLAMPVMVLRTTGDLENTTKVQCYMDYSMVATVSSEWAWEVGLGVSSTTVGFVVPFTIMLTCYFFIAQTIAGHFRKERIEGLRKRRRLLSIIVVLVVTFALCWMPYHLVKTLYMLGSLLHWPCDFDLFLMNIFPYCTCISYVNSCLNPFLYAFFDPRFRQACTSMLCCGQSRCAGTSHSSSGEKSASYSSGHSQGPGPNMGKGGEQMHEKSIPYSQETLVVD
# CXCR6 block: inhibitors of human CXCR6 receptor; O00574; CHO-K1 PathHunter CXCR6 beta-arrestin, luminescence; inhibition, % at 20 µM; 360,000 tested, 0.36% active; AID 602244; in the data active = inhibition above about 34%, passing the limit was not always enough;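 note: antagonist mode with CXCL16 agonist at 10 nM final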
# FXN GAA850 act: frataxin GAA850 promoter activation; activation, % at 6 µM; HEK293 lucGAA850 FXN promoter luciferase reporter, 24 h; percent of 10 µM SAHA response; 360,000 tested, 0.56% active; AID 540364;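 active = activation above the average of all compounds screened plus 3 SD, cutoff fixed separately per campaign, cut at about 7.5% in these data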
# APJ ag: APJ receptor agonism; AID 2520; CHO-K1 APJ PathHunter beta-arrestin, luminescence; 0% DMSO wells, 100% apelin; P35414; activation, % at 20 µM; 330,000 tested, 0.11% active;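 active = activation more than six SD over the plate average, tested at 20 µM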
#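 system = engineered CHO-K1 APJ arrestin reporter cells | input = 1000 cells per well | timing = overnight seeding, 90 min compound at 25 °C, 1 h detection | measured by = enzyme-fragment complementation luminescence | read-out = beta-arrestin recruitment to APJ as agonist activity, luminescent signal | control set = negative DMSO alone, positive Apelin-13 at 10 nM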
# EBI2 block: EBI2 (human) antagonism; P32249; EBI2 beta-arrestin recruitment, luminescence, 7a,25-OHC stimulated; inhibition, % at 5 µM; 360,000 tested, 0.81% active; in the data active = inhibition above about 38%;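 note: enzyme fragment complementation signal reports receptor beta-arrestin coupling in cells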
# CXCR6 antag conf: confirmation of human CXCR6 receptor antagonists; shares compounds with CXCR6 block; inhibition, % at 20 µM; AID 602409; 700 tested, 65% active; CHO-K1 CXCR6 PathHunter beta-arrestin, luminescence;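 active = mean inhibition over four retests above 40%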;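 note: receptor stimulated with 10 nM CXCL16 agonist; beta-galactosidase fragment complementation upon beta-arrestin recruitment to receptor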
# EBI2 antag conf: confirmation of human EBI2 receptor antagonists | shares compounds with EBI2 block | EBI2 beta-arrestin luminescence, 7a,25-OHC antagonism | inhibition, % at 5 µM | 2,400 tested, 29% active;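 active = inhibition of at least 50%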
# EBI2 agonist: activates EBI2, counter-screen for EBI2 antagonists; EBI2-expressing cells, agonist mode, luminescence, 60 min; 0% vehicle, 100% 7α,25-dihydroxycholesterol control; AID 652000; activation, % at 5 µM; shares compounds with EBI2 block; 2,400 tested, under 10 active;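 active = activation of at least 50%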
# bGal counter: counter-screen for EBI2 antagonists: E. coli beta-galactosidase inhibition | purified beta-galactosidase, luminescent Galacton Star, 15 min | shares compounds with EBI2 block | AID 652176 | 2,400 tested, 1% active | inhibition, % at 5 µM;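 active = replicate-average signal at least 3 plate SD below neutral wells, shown as high inhibition, flagging enzyme-inhibiting false positives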;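 note: higher means stronger loss of beta-gal luminescence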
# A number is an active result; . = inactive; / = no result shown.
SMILES,CCR6 antagonist,APJ antagonist,CXCR6 block,FXN GAA850 act,APJ ag,EBI2 block,EBI2 antag conf,EBI2 agonist,bGal counter,others
Fc1cccc(-c2ccc3c(c2)CN(c2cccc(Cl)c2)Cc2cnnn2-3)c1,/,/,.,/,/,.,/,/,/,
COc1ccc(OC(=O)N(C)C[C@@H]2OCc3cnnn3CCCC(=O)N([C@H](C)CO)C[C@@H]2C)cc1,/,/,89.8,.,/,.,/,/,/,CXCR6 antag conf=.
COc1ccc2c(c1)C13CCN4CC5=CCOC6CC(=O)N2C1C6C5CC43 (configuration not stated),/,/,.,.,/,.,/,/,/,
COc1ccc(OC(=O)N(C)C[C@@H]2OCc3cnnn3CCCC(=O)N([C@@H](C)CO)C[C@H]2C)cc1,/,/,.,.,/,.,/,/,/,
COc1cccc(OCC(=O)N2CCN(C)CC2)c1,.,.,.,.,.,.,/,/,/,
Cc1ccc(OCC(=O)N2CCN(Cc3cccnc3)CC2)cc1,.,.,.,.,.,52.7,.,.,.,
CC(C)CCNC(=O)c1c(N)n(Cc2ccc3c(c2)OCO3)c2nc3ccccc3nc12,.,.,.,.,.,47.7,.,.,.,
CN(C)C(=O)Oc1ccc(OC(=O)c2ccccc2)cc1,.,.,.,.,.,.,/,/,/,
COc1ccc(OCC(=O)N2CCN(Cc3nc4cc([N+](=O)[O-])ccc4n3C)CC2)cc1,.,.,.,.,.,73.7,.,.,.,
Cc1cccc(OCC(=O)N2CCN(Cc3cccnc3)CC2)c1,.,.,.,.,.,.,/,/,/,
COC(=O)C1=C(c2ccc(F)cc2F)C[C@@H]2CC[C@H]1N2C,.,.,.,.,.,.,/,/,/,
CNc1cc(Cl)c2nonc2c1[N+](=O)[O-],98.2,/,100.0,.,/,80.3,/,/,/,CXCR6 antag conf=103.3
O=C(COc1ccccc1)N1CCN(C2CC3CCC2C3)CC1 (configuration not stated),.,.,.,.,.,.,/,/,/,
COC(=O)C1=C(c2ccc(F)cc2OCc2ccccc2)C[C@@H]2CC[C@H]1N2C(=O)N1CCC(O)(c2ccc(Cl)cc2)CC1,.,.,.,.,.,52.4,.,.,.,
Cc1cc([N+](=O)[O-])c(Cl)cc1NC(=O)C(C)C,.,.,.,.,.,.,/,/,/,
O=[N+]([O-])c1cccc(CN2CCN(Cc3ccc(Cl)cc3)CC2)c1,.,.,.,.,.,.,/,/,/,
Cc1cc(=O)oc2cc(OCC(=O)N3CCN(Cc4ccc5c(c4)OCO5)CC3)ccc12,.,.,.,.,.,.,/,/,/,
CCCCC1(CC)COP(=O)(OCC(Cl)(Cl)Cl)OC1 (configuration not stated),.,/,.,.,/,.,/,/,/,
COc1ccc(C(=O)C2CCCN(CCc3ccccc3)C2)cc1OC (configuration not stated),/,/,.,.,/,.,/,/,/,
CCOC(=O)c1cncn1C(C)c1ccccc1 (configuration not stated),.,.,.,.,.,47.9,.,.,.,
C[C@]12CCC3C(CC[C@H]4C[C@@H](O)CC[C@]34C)C1CCC2=O (some centres not stated),.,.,.,.,.,.,/,/,/,
Cc1ncoc1C(=O)NCC1=C(c2ccc3ccccc3c2)C[C@@H]2CC[C@H]1N2Cc1ccco1,/,/,.,.,/,.,/,/,/,
O=C(c1cc2cc(F)ccc2[nH]1)N1CCC2(CC1)OCCO2,.,.,.,.,.,.,/,/,/,
CN(C(=O)Oc1ccc(C(=O)c2ccc(Cl)cc2)cc1)c1ccccc1,.,.,.,.,.,79.0,56.1,.,.,
O=C(COc1ccc(Cl)cc1)N1CCN(Cc2ccc([N+](=O)[O-])cc2)CC1,.,.,.,.,.,94.3,78.5,.,.,
SMILES,CCR6 antagonist,APJ antagonist,CXCR6 block,FXN GAA850 act,APJ ag,EBI2 block,EBI2 antag conf,EBI2 agonist,bGal counter,others
Cc1cccc(C)c1-n1nnnc1C(c1cccc2ccccc12)N1CCC(n2c(=O)[nH]c3ccccc32)CC1 (configuration not stated),/,/,.,/,/,42.3,.,.,.,
O=C(COc1ccc(Br)cc1)N1CCN(C2CCCC2)CC1,.,.,.,.,.,85.2,81.5,.,.,
CCOC(=O)[C@]12Cc3cc(Cl)ccc3[C@H]1N(C1CCCCC1)C(=O)c1cc(OC)ccc12,/,/,42.3,/,/,76.6,/,/,/,CXCR6 antag conf=46.7
COC(=O)C1=C(C(=O)OC)SC2(S1)C(C(=O)OC)=C(C(=O)OC)Sc1c2ssc1=O,85.6,/,68.2,.,/,.,/,/,/,CXCR6 antag conf=55.7
Cn1c(O)c(C2=NNC(c3ccc(Cl)cc3)C2)c(=O)n(C)c1=O (configuration not stated),55.8,.,34.5,.,.,.,/,/,/,CXCR6 antag conf=112.3
Cc1cccc(C)c1-n1nnnc1C(c1cccs1)N1CCC(n2c(=O)[nH]c3ccccc32)CC1 (configuration not stated),/,/,.,/,/,.,/,/,/,
COc1ccc(OCC(=O)N2CCN(CC3CC4C=CC3C4)CC2)cc1 (configuration not stated),.,.,.,.,.,83.3,56.1,.,.,
CC(=O)N1CN2CN(C1)CN(C(C)=O)C2,.,.,.,.,.,.,/,/,/,
CCc1ccc(OCC(=O)N2CCN(Cc3ccc4c(c3)OCO4)CC2)cc1,.,.,.,.,.,82.0,52.9,.,.,
Cc1nc(C)c(C(=O)NN=Cc2ccc(N(CCCl)CCCl)cc2)s1,.,/,.,.,/,.,/,/,/,
CCCCCCCCn1sccc1=O,104.8,.,99.3,.,.,61.4,/,/,/,CXCR6 antag conf=104.6
O=C(c1cc2cc(Cl)ccc2[nH]1)N1CCC2(CC1)OCCO2,.,.,.,.,.,87.9,66.1,.,.,
CCCNC(=O)c1c(N)n(Cc2ccc3c(c2)OCO3)c2nc3ccccc3nc12,.,.,.,.,.,45.2,.,.,.,
N=Cc1c(O)n(-c2ccc(C34CC5CC(CC(C5)C3)C4)cc2)c(=O)[nH]c1=O,.,.,.,.,.,.,/,/,/,
COC(=O)C1=C(c2ccc(OC)c(OC)c2)C[C@@H]2CC[C@H]1N2C(=O)N1CCCCC1,.,.,.,.,.,.,/,/,/,
COC(=O)C1=C(c2c(C)noc2C)C[C@@H]2CC[C@H]1N2C(=O)NCC1CC1,.,.,.,.,.,.,/,/,/,
Cc1ccc(OCC(=O)N2CCN(C3CCC(c4ccccc4)CC3)CC2)cc1 (configuration not stated),.,.,.,.,.,82.1,64.3,.,.,
